# Experimental data gathered from unrelated publications.
# Protocols differ between the studies behind these lines.
# Target: Casein kinase I isoform gamma-3 (CSNK1G3, Homo sapiens, UniProt Q9Y6M4)
Compound,assay,conditions,endpoint,value
Cn1c2c(c3ccc(Cl)c(Cl)c31)C(C#N)C1(CCCCC1)NC2=O (racemic),"thermal stability, DSF",10 µM,ΔTm,-0.2 °C
COc1cc(Nc2c(C#N)cnc3cc(OCCCN4CCN(C)CC4)c(OC)cc23)c(Cl)cc1Cl,cell-free assay,0.5 µM,remaining signal,98.3%
F[C@@H]1CCN(c2nccc(-c3cnn4ncccc34)n2)C1,binding,1 µM,remaining binding,86%
CC(C)CC(=O)N1CCc2nc(-c3ccc(Br)cc3)nc(N(C)Cc3ccccc3)c2C1,"cell-free assay, competition with immobilised ligand",0.1 µM,remaining binding,100%
Cc1cnc(NC2CCOCC2)nc1-n1cnc(C(=O)NC(CN)c2cc(F)cc(Cl)c2)c1 (centres unmarked),"enzyme activity, inhibitor, radiometric",1 µM,remaining activity,33%
Cn1c2c(c3ccc(Cl)c(Cl)c31)C(C#N)C1(CCOCC1)NC2=O (centres unmarked),"thermal stability, DSF",10 µM,ΔTm,0.2 °C
COc1cc2ncnc(Nc3ccc(Oc4ccccc4)cc3C)c2cc1OC,"enzyme activity, inhibitor",1 µM,inhibition,4%
CNC(=O)c1cc(Oc2ccc(NC(=O)Nc3ccc(Cl)c(C(F)(F)F)c3)cc2)ccn1,"enzyme activity, inhibitor",10 µM,inhibition,2%
Cn1c2c(Cl)c(Cl)ccc2c2cn[nH]c(=O)c21,"thermal stability, DSF",10 µM,ΔTm,-0.1 °C
CNC(=O)Nc1ccc2c(c1)CC[C@@]21OC(=O)N(CC(=O)N(Cc2ccc(F)cc2)[C@@H](C)C(F)(F)F)C1=O,"cell-free assay, competition with immobilised ligand",1 µM,remaining binding,84%
CCOc1cc(-c2nncn2C)ccc1Nc1ncc2cc(C)nc(NCC(C)(C)C)c2n1,"enzyme activity, inhibitor, FRET",1 µM,inhibition,< 15%
COc1cc2c(Nc3ccc(Br)cc3F)ncnc2cc1OCC1CCN(C)CC1,cell-free assay,0.5 µM,remaining signal,98.1%
Cc1cc(-n2nc(Cc3cc(F)cc(C(F)(F)F)c3)nc2C)ccc1C(N)=O,"cell-free assay, competition with immobilised ligand",1 µM,remaining binding,95%
CC(C)(O)[C@H]1CC[C@H](Nc2ccc3ncc(-c4cccc(C(F)(F)F)c4)n3n2)CC1,"enzyme activity, inhibitor",1 µM,remaining activity,90%
Nc1ncnc2occ(-c3ccc(NC(=O)Nc4cc(C(F)(F)F)ccc4F)cc3)c12,"cell-free assay, inhibitor",20 µM,remaining signal,11%
CC(C)(C)c1nc(-c2cccc(NS(=O)(=O)c3c(F)cccc3F)c2F)c(-c2ccnc(N)n2)s1,"enzyme activity, inhibitor, radiometric",1 µM,remaining activity,91%
C[C@@]1(Cc2ccc(C#N)cc2)C(=O)N(c2cc(Cl)cc(Cl)c2)c2ncc(C(=O)NC3(c4nc(C5CCC5)no4)CC3)n21,"cell-free assay, competition with immobilised ligand",1 µM,remaining binding,100%
Cc1sc(C(=O)NC2COC2)cc1-n1cc(NC(=O)Nc2c(F)cccc2Cl)cn1,"enzyme activity, inhibitor",10 µM,remaining activity,91.3%
C[C@@H]1CCN(C(=O)CC#N)C[C@@H]1N(C)c1ncnc2[nH]ccc12,"cell-free assay, inhibitor",0.5 µM,remaining signal,101%
O=C(N[C@H]1CCCCC/C=C\C2C[C@@]2(C(=O)O)NC(=O)[C@@H]2C[C@@H](Oc3ccncc3)CN2C1=O)OC1CCCC1 (some centres unmarked),"binding, competition with immobilised ligand",1 µM,remaining binding,100%
O=C1NC(=O)c2cc(Nc3ccc(F)cc3)c(Nc3ccc(F)cc3)cc21,cell-free assay,0.5 µM,remaining signal,90.7%
Cn1c2c(c3ccc(Cl)c(Cl)c31)C(C#N)C(C)(C)NC2=O (centres unmarked),"thermal stability, DSF",10 µM,ΔTm,0.5 °C
COc1cc2ncnc(Nc3ccc(F)c(Cl)c3)c2cc1OCCCN1CCOCC1,cell-free assay,0.5 µM,remaining signal,103%
O=C(O)[C@@H]1[C@@H](Cn2nnc3ccccc3c2=O)CC[C@H]1C(=O)c1ccc(OCCC2CCOCC2)cc1,"cell-free assay, competition with immobilised ligand",1 µM,remaining binding,100%
Cc1ccc(NC(=O)c2ccc(C)c(C(F)(F)F)c2)cc1C#Cc1nn(C2CCC(O)CC2)c2ncnc(N)c12 (centres unmarked),cell-free assay,10 µM,remaining signal,103%
CCS(=O)(=O)c1cc2cc(C[C@@](O)(CC(C)(C)c3ccc(F)cc3C(N)=O)C(F)(F)F)[nH]c2cn1,"cell-free assay, competition with immobilised ligand",1 µM,remaining binding,100%
Cc1ccc(Nc2nccc(N(C)c3ccc4c(C)n(C)nc4c3)n2)cc1S(N)(=O)=O,"enzyme activity, inhibitor",10 µM,inhibition,18%
C[C@@H](c1cccc(C#N)c1)n1cc(Cl)cc(C(N)=O)c1=N,"cell-free assay, competition with immobilised ligand",1 µM,remaining binding,100%
Cn1c2c(c3ccc(Cl)c(Cl)c31)C(C#N)C1(CCNCC1)NC2=O (racemic),"thermal stability, DSF",10 µM,ΔTm,2.9 °C
